Bioassay records as filed in PubChem BioAssay.
Not all results are given here.
Apaf-1 act: human Apaf-1 activation; activity change, negative = activation, % at 20 µM; Apaf-1 apoptosome caspase-3 activation, DEVD-Rh110 fluorescence; hits give low values; AID 489031; 330,000 compounds, 0.31% hits;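 active = activity change at or below -40% at 20 µM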
Target sequence (O14727 whole entry, looked up): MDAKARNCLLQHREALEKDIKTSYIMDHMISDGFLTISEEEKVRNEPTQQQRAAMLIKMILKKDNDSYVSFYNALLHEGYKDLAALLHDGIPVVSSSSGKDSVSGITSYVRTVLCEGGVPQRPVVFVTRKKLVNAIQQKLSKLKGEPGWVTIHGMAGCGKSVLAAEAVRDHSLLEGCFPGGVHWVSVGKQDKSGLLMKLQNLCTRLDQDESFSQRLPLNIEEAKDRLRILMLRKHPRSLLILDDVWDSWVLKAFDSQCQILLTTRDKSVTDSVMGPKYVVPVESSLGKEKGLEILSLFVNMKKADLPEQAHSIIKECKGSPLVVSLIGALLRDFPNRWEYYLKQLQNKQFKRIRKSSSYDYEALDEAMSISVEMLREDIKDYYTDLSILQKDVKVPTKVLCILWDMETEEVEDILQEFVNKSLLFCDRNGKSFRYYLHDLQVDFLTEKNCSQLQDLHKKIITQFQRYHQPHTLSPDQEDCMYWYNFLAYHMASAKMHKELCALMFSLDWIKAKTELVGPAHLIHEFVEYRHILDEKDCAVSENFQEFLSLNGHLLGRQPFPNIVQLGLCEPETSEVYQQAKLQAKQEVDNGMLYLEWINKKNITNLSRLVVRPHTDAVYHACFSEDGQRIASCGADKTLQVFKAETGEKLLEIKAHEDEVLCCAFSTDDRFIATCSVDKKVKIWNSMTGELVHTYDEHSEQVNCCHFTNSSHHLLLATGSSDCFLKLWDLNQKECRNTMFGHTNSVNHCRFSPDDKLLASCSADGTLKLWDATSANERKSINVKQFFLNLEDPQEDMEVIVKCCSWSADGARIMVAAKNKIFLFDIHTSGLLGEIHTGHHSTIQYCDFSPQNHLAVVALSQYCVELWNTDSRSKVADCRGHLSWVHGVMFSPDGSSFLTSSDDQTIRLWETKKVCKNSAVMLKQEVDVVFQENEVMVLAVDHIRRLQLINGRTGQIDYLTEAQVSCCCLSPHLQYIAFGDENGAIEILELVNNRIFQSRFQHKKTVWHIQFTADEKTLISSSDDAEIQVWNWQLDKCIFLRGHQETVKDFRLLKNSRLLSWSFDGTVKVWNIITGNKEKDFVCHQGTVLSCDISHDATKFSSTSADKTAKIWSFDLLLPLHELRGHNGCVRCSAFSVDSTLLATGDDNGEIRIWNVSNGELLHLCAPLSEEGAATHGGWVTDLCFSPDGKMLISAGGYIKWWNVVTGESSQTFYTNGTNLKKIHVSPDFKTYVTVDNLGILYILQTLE
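Assay system – biochemical Apaf-1 apoptosome reconstitution · Medium – 20 mM HEPES buffer, pH 7.5, containing CHAPS and BSA · Incubation – 30 min preincubation, 50 min reaction, room temperature · Measured by – Caspase-3-released Rh110 fluorescence, 540 nm emission, 480 nm excitation · Read-out – Caspase-3 cleavage activity downstream of Apaf-1 activation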
Rh110 act interf: Rh110 signal interference in Apaf-1 activator counter-screen; Rh110 fluorescence interference, quenched caspase reaction, Ex480/Em540; shares compounds with Apaf-1 act; 980 tested, under 10 active; fluorescence interference (activity change), % at 20 µM, hits read low;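 active = mean activity change at or below -40% when tested at 20 µM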
Apaf-1 act conf2: Apaf-1 (human) activation, single-dose confirmed. shares compounds with Apaf-1 act. reconstituted apoptosome caspase-3 activity, DEVD-Rh110 fluorescence; hits give low values. activity change, negative = activation, % at 20 µM. 980 compounds, 5% hits. AID 504617;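 active = mean activity change at or below -40%, meaning activation of 40% or more, at 20 µM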
The depositor's hits bear a star; x = not tested or not shown; + = active, no number.

SMILES	Apaf-1 act	Rh110 act interf	Apaf-1 act conf2
COc1ccccc1NC(=O)Nc1ccccc1C(N)=O	-630.4*	5.5	6.5
O=C(NCCCn1ccnc1)c1cc(Cl)cc(Cl)c1	-105.7*	-38.4	7.3
O=[N+]([O-])c1ccc(/C=C/c2ccc3cccc([N+](=O)[O-])c3n2)cc1	-107.3*	-7.6	10.9
O=C(c1ccco1)[C@@H]1[C@@H]2C(=O)N(c3ccc(F)cc3)C(=O)[C@@H]2C2c3ccccc3C=CN21 (stereo not given in full)	82.5	x	x
COc1ccc(-c2nc(-c3ccccc3)nc(N3CCN(C)CC3)c2C#N)cc1	41.2	x	x
COC(=O)c1ccccc1-c1c2ccc(=N)cc-2oc2cc(N)ccc12	-332.4*	+	-81.6*
Cc1ccc(Cl)cc1NC1=C/C(=N\S(=O)(=O)c2cccs2)c2ccccc2C1=O	95.0	x	x
CNC(=S)NNC(=O)c1sccc1OCc1cccc(C(F)(F)F)c1	-189.5*	12.0	6.9
CCOc1ccccc1NC(=O)c1ccc(Cl)c(NC(=O)CC(c2ccccc2)c2ccccc2)c1	-54.9*	5.9	14.2
O=[N+]([O-])c1ccc(C=Nc2cccc3ccccc23)s1	68.1	x	x
CCCCCCCCCCOC(=O)Cn1c(COc2cccc(C)c2)[n+](C)c2ccccc21	79.4	x	x
O=C(O)CCNc1cc(N2CCN(C(=O)c3ccco3)CC2)c2noc3c2c1C(=O)c1ccccc1-3	81.3	x	x
Cc1cc(C)n2nc(C(=O)N3CCCC(CNS(=O)(=O)c4cccs4)C3)cc2n1 (stereo not given)	-393.9*	3.9	12.6
COc1cc(C2C(C#N)=C(C)NC3=C2C(=O)c2ccccc23)cc(OC)c1OC (stereo not given)	54.3	x	x
CCOC(=O)c1c(C)c(C(=O)NCC2CCCO2)c(C)n1C (stereo not given)	-58.6*	-1.6	11.1
C#CCOCCOCCOCCNc1nc(N2CCN(C(=O)[C@H]([C@@H](C)CC)n3cc([C@@H](N)Cc4ccc(O)cc4)nn3)CC2)nc(N2CCN(C(=O)[C@H](Cc3cc4ccccc4[nH]3)n3cc([C@@H](N)C(C)CC)nn3)CC2)n1 (stereo not given in full)	49.1	x	x
NC1=NC[C@H](Cc2ccccc2)N1CCc1cc(C(F)(F)F)cc(C(F)(F)F)c1	53.5	x	x
CCOC(=O)C1=C(COCCN)NC(C)=C(C(=O)OC)C1c1ccccc1Cl (stereo not given)	39.5	x	x
Cc1ccc(NC(=O)N2CCCC2C(=O)Nc2ccc3c(c2)OCCO3)cc1 (stereo not given)	-82.8*	-1.2	10.5
c1csc(Cc2nn3c(-c4n[nH]c5c4CCC5)nnc3s2)c1	40.8	x	x
COc1ccc(C(=O)Nc2ccccc2C(=O)N(Cc2ccco2)C(C(N)=O)C(C)C)cc1 (stereo not given)	-351.3*	4.2	15.2
COc1ccccc1-c1nc2n(n1)C(c1cccs1)C(C(=O)Nc1cccnc1)=C(C)N2 (stereo not given)	-244.2*	-4.6	13.0
CCC(COC)Oc1cc(NCc2ccccc2)c2ncn(C(C)C)c2c1 (stereo not given)	97.2	x	x
CCCN1CCN(C(=O)C2CCN(S(=O)(=O)c3c(C)noc3/C=C/c3ccc(C)cc3)CC2)CC1	60.9	x	x
Nc1ccc2ncccc2c1	85.5	x	x
SMILES	Apaf-1 act	Rh110 act interf	Apaf-1 act conf2
O=C(NC1CCCCC1)C(c1ccncc1)N(C(=O)c1csnn1)c1ccccc1F (stereo not given)	-127.8*	9.4	9.4
COc1ccc(N2CCN(Cc3nc4ccccc4n3C)CC2)cc1	-108.3*	-0.4	-1.1
Cc1ccc2nc(-c3cccnc3)c(NC3CCCCC3)n2c1	-49.5*	5.4	14.2
COc1cc(NC(C)CCCN)c2ncccc2c1 (stereo not given)	92.5	x	x
CCN(CC)c1ccc(/C=N/N=C(N)N)c(O)c1	-156.5*	-2.8	8.6
Cc1ccc(S(=O)(=O)c2nc(S(C)(=O)=O)sc2N(C)C)cc1	-89.7*	-9.2	-23.4
COc1ccc(CCN2C(=O)c3[nH]nc(-c4ccccc4O)c3C2c2cccc(Cl)c2)cc1 (stereo not given)	40.9	x	x
O=C(Nc1ccccc1)Nc1ccc(O)c2ccccc12	44.0	x	x
CCOC(=O)N1CCc2c(sc3c2C(=O)NC(c2ccccc2)N3)C1 (stereo not given)	81.1	x	x
O=C(NCCCN1CCc2ccccc2C1)C1CCN(c2nnc(-n3cccc3)s2)CC1	51.3	x	x
CN1CCc2cccc3c2C1Cc1ccc(O)c(O)c1-3 (stereo not given)	49.6	x	x
O=C(NCc1ccc2c(c1)OCO2)Nc1cccc(Cl)c1	-45.3*	-4.0	9.5
COc1ccc(/C=C2/C(=O)N(c3ccccc3)N=C2C)cc1OC	95.5	x	x
O=C1C(=Cc2ccco2)C(=O)c2ccccc21	44.4	x	x
O=C1CCN(Cc2ccccc2)C=C1c1ccc(Cl)cc1	47.3	x	x
CC(C)COCC(CN(Cc1ccccc1)c1ccccc1)N1CCCC1 (stereo not given)	48.6	x	x
O=C(CSc1ncnc2ccccc12)Nc1cccc(S(=O)(=O)N2CCCC2)c1	-42.9*	2.1	0.6
CCOc1ccccc1NC(=O)COc1ccc2ccc(=O)oc2c1	-86.6*	3.3	2.9
CCCC(=O)OCCNc1cc(SCc2ccco2)c2nonc2c1[N+](=O)[O-]	57.1	x	x
Cn1c(SCC(=O)Nc2ccc3nc(SCC(=O)N4CCCC4)sc3c2)nnc1-c1ccccc1	65.8	x	x
O=C(c1ccc2nc(-c3ccco3)c(-c3ccco3)nc2c1)N1CCN(c2ccccc2)CC1	40.2	x	x
O=C(Cc1cc(=O)[nH][nH]1)N/N=C/c1ccccc1Cl	77.2	x	x
COc1ccc(CN2C(=O)Cc3c2nc(N)c2c(N)nc(N4CCOCC4)c(C#N)c32)cc1	86.4	x	x
Cc1ccc(-c2nc3ncccn3c2NC(=O)C2CC2)cc1	-51.8*	-0.5	13.2
NC1=NC[C@H](Cc2ccccc2)N1CCCCC1CCCCC1	66.9	x	x
SMILES	Apaf-1 act	Rh110 act interf	Apaf-1 act conf2
O=C1C(O)=C(O)C(=O)c2ccccc21	92.1	x	x
COc1ccc(C(C(=O)NC2CCCC2)N(Cc2ccc(F)cc2)C(=O)c2ccn[nH]2)cc1OC (stereo not given)	-105.4*	-5.1	9.5
Cc1[nH][nH]c(=O)c1C(c1c(C)[nH][nH]c1=O)c1cn(Cc2cccc3ccccc23)c2ccccc12	94.8	x	x
Cc1cc(Cl)ccc1NC(=S)NC1CCCC1	-42.3*	11.9	23.1
Nc1nc2ccc(OC(F)(F)F)cc2s1	-1.1	x	x
S=C(Nc1ccc(N2CCOCC2)cc1)Nc1ccc2nc(-c3ccco3)c(-c3ccco3)nc2c1	41.3	x	x
CC(C)(C)C(=O)NC1=NN(c2c(Cl)cc(Cl)cc2Cl)C(=O)C1	67.6	x	x
Cc1ccccc1NC1=C/C(=N\S(=O)(=O)c2ccc(C(=O)O)cc2)c2ccccc2C1=O	96.7	x	x
CN1CCN(S(=O)(=O)c2cccc(C(=O)Nc3cc(C(F)(F)F)ccc3N3CCCCC3)c2)CC1	40.5	x	x
